According to ChEMBL document CHEMBL1129282, “High-affinity partial agonist imidazo[1,5-a]quinoxaline amides, carbamates, and ureas at the gamma-aminobutyric acid A/benzodiazepine receptor complex” (J Med Chem, 1996):
Activity calls are given as the source filed them.

Columns and labels:
Rattus norvegicus [1] = assay: Antagonistic activity against metrazole-induced clonic convulsions in rat after ip injection; type: functional
Rattus norvegicus [2] = species: Rattus norvegicus; assay: In vitro [36Cl]-uptake in rat cerebrocortical synaptoneurosomes; type: functional; parameters: unit not given here
Procedure, shortened: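 Rat cerebrocortical synaptoneurosomes (1 mg protein) preincubated 5 min at 30 °C, then mixed with medium containing 0.2 µCi Na36Cl/mL, 118 mM NaCl, 5 mM KCl, 1.8 mM MgSO4, 20 mM Hepes/Tris pH 7.0, ± drug (methanol ≤0.4%). Uptake stopped after 5 s with ice-cold buffer, rapid filtration, four washes, radioactivity counted.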

[3] = molecular target: GABA-A receptor; anion channel (Rattus norvegicus) (UniProt O09028+P15431+P18506+P18508+P19969+P20236+P23574+P23576+P28471+P28473+P30191+P62813+P63079+P63138+Q91ZM7+Q9ES14); conditions: Brain, Brain membranes
[4] = molecular target: GABA-A receptor; anion channel; assay: Inhibition of [3H]flunitrazepam binding to GABA-A receptor of rat cortical membranes; type: cell membranes, Membrane
Mus musculus [5] = assay: Ethanol potentiation activity was measured as loss of righting reflex in male CF-1 mice after oral administration; type: functional
Mus musculus [6] = assay: Ethanol potentiation activity was measured as loss of traction response in male CF-1 mice after oral administration; type: functional
Mus musculus [7] = species: Mus musculus; assay: Acute electroshock physical dependence activity was evaluated; A=Active; type: functional, organism-based
Procedure, shortened: (§1)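 Male CF-1 mice, 10/group, dosed sc twice daily (0800, and 1600 at twice the 0800 dose) for 3 days. 24 h after last dose, iv flumazenil 2.5 mg/kg in 5% aqueous N,N-dimethylacetamide. Electroshock seizure threshold (MA50) measured 5 min later versus saline-treated, flumazenil-injected controls. Compound scored active if threshold lowered beyond control interval.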

Mus musculus [8] = assay: In vivo antagonistic activity against benzodiazepine in mice after ip administration; type: functional
Procedure, shortened: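 Male CF-1 mice injected ip simultaneously with triazolam 1 mg/kg and test compound starting at […], in 0.25% aqueous methyl cellulose. Loss of traction scored 15 min later. Absence of triazolam effect indicated antagonism; lower doses at 0.5 log intervals then tested to establish ED50.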

Mus musculus [9] = species: Mus musculus; assay: Acute electroshock physical dependence activity was evaluated; IA=Inactive; type: functional, organism-based; procedure, shortened: as §1

SMILES	ED50 (Rattus norvegicus [1]) [mg/kg]	36Cl- uptake (Rattus norvegicus [2])	[35S] TBPS shift [3]	Ki [4] [nM]	ED50 (Mus musculus [5]) [mg/kg]	ED50 (Mus musculus [6]) [mg/kg]	Activity (Mus musculus [7])	ED50 (Mus musculus [8]) [mg/kg]	Activity (Mus musculus [9])
COC(=O)N1c2ccccc2-n2cnc(-c3noc(C4CC4)n3)c2C1(C)C	> 50	0.4	0.8	–	–	–	–	–	–
CCc1nc(-c2ncn3c2CN(C(=O)N2CCCC2)c2ccccc2-3)no1	> 50	0.25	0.39	0.65	–	–	–	–	–
O=C(N1Cc2c(-c3noc(C4CC4)n3)ncn2-c2ccccc21)C(F)(F)F	35	–	0.73	143	–	–	–	–	–
CNC(=O)N1c2ccccc2-n2cnc(-c3noc(C4CC4)n3)c2C1(C)C	> 50	0.67	0.71	21	–	–	–	–	–
CC(C)(C)OC(=O)N1Cc2c(-c3noc(C4CC4)n3)ncn2-c2ccccc21	0.06	–	2.9	–	–	–	–	–	–
CN(C)C(=O)N1Cc2c(-c3noc(C4CC4)n3)ncn2-c2cccc(Cl)c21	> 50	0.83	0.62	0.71	–	–	–	–	–
CN(C)C(=O)N1Cc2c(-c3noc(C4CC4)n3)ncn2-c2cccc(F)c21	21	0.6	0.84	0.89	> 30	3	Active	4	–
CC1(C)c2c(-c3noc(C4CC4)n3)ncn2-c2ccccc2N1C(=O)N1CCCC1	> 50	0.5	0.84	2.9	–	–	–	–	–
CNC(=O)N1Cc2c(-c3noc(C4CC4)n3)ncn2-c2ccccc21	11	0.53	0.95	2.8	11	2.7	Active	22	–
O=C(c1ccccn1)N1Cc2c(-c3noc(C4CC4)n3)ncn2-c2ccccc21	> 50	–	0.27	1.1	–	–	–	–	–
O=C(N1CCCC1)N1Cc2c(-c3noc(C4CC4)n3)ncn2-c2cccc(F)c21	> 50	0.59	1	0.64	–	–	–	–	–
CCSC(=O)N1Cc2c(-c3noc(C4CC4)n3)ncn2-c2ccccc21	1.3	1.1	1.1	2.1	–	–	–	–	–
O=C(N1CCCC1)N1Cc2c(-c3noc(C4CC4)n3)ncn2-c2ccc(F)cc21	> 50	0.69	1.25	0.56	–	–	–	–	–
O=C(N1CCCC1)N1Cc2c(-c3noc(C4CC4)n3)ncn2-c2cccc(Cl)c21	> 50	0.56	0.6	–	–	–	–	–	–
CN(C)C(=O)N1c2cc(Cl)ccc2-n2cnc(-c3noc(C4CC4)n3)c2C1(C)C	7.4	1.33	0.79	3.1	17	3	Active	–	–
CC(=O)N1c2ccccc2-n2cnc(-c3noc(C4CC4)n3)c2C1(C)C	30	–	0.7	–	–	–	–	–	–
CC(C)c1nc(-c2ncn3c2CN(C(=O)N2CCCC2)c2ccccc2-3)no1	11	0.4	0.69	1.1	> 30	17	–	> 30	inactive
O=C(N1CCCC1)N1Cc2c(-c3noc(C4CC4)n3)ncn2-c2ccc(Cl)cc21	0.6	–	0.93	1.1	> 30	0.4	–	> 30	inactive

SMILES	ED50 (Rattus norvegicus [1]) [mg/kg]	36Cl- uptake (Rattus norvegicus [2])	[35S] TBPS shift [3]	Ki [4] [nM]	ED50 (Mus musculus [5]) [mg/kg]	ED50 (Mus musculus [6]) [mg/kg]	Activity (Mus musculus [7])	ED50 (Mus musculus [8]) [mg/kg]	Activity (Mus musculus [9])
CC1(C)c2c(-c3noc(C4CC4)n3)ncn2-c2ccc(Cl)cc2N1C(=O)N1CCCC1	35	1.04	0.67	3.3	> 30	0.2	–	9	inactive
O=C(c1ccc[nH]1)N1Cc2c(-c3noc(C4CC4)n3)ncn2-c2ccccc21	4.4	1.1	0.92	1.1	–	–	–	–	–
CC(C)OC(=O)N1Cc2c(-c3noc(C4CC4)n3)ncn2-c2ccccc21	1.9	–	1.1	1.8	–	–	–	–	–
NC(=O)N1Cc2c(-c3noc(C4CC4)n3)ncn2-c2ccccc21	13	0.75	0.61	7.2	–	–	–	–	–
CSC(=O)N1c2ccccc2-n2cnc(-c3noc(C4CC4)n3)c2C1(C)C	> 50	1	0.8	5.1	–	–	–	–	–
CC(C)NC(=O)N1Cc2c(-c3noc(C4CC4)n3)ncn2-c2ccccc21	11	–	1.1	3.4	–	–	–	–	–
CC(C)(C)c1nc(-c2ncn3c2CN(C(=O)N2CCCC2)c2ccccc2-3)no1	18	1.2	0.76	14.7	–	–	–	–	–
CC1(C)c2c(-c3noc(C4CC4)n3)ncn2-c2ccccc2N1C(N)=O	> 50	0.22	0.6	86	–	–	–	–	–
COC(=O)N1Cc2c(-c3noc(C4CC4)n3)ncn2-c2ccccc21	4.4	–	0.7	1.5	–	–	–	–	–
O=C(N1CCOCC1)N1Cc2c(-c3noc(C4CC4)n3)ncn2-c2ccccc21	0.84	0.15	0.84	0.81	–	–	–	–	–
O=C(N1CCCC1)N1Cc2c(-c3noc(C4CC4)n3)ncn2-c2ccccc21	0.24	0.5	0.41	0.45	–	–	–	–	–
O=C(c1ccco1)N1Cc2c(-c3noc(C4CC4)n3)ncn2-c2ccccc21	21	0.55	0.98	0.43	–	–	–	–	–
O=C(Nc1ccccc1)N1Cc2c(-c3noc(C4CC4)n3)ncn2-c2ccccc21	> 50	0.29	1.3	16	–	–	–	–	–
CN(C)C(=O)N1Cc2c(-c3noc(C4CC4)n3)ncn2-c2ccc(Cl)cc21	–	–	0.88	3.7	–	–	–	–	–
CN(C)C(=O)N1c2ccccc2-n2cnc(-c3noc(C4CC4)n3)c2C1(C)C	> 50	0.34	0.97	3.1	–	–	–	–	–
CCN(CC)C(=O)N1Cc2c(-c3noc(C4CC4)n3)ncn2-c2ccccc21	15	0.62	0.82	0.85	> 30	> 30	–	4	inactive
O=C(Sc1ccccc1)N1Cc2c(-c3noc(C4CC4)n3)ncn2-c2ccccc21	> 50	0.5	1.1	11	–	–	–	–	–
CN(C)C(=O)N1Cc2c(-c3noc(C4CC4)n3)ncn2-c2ccc(F)cc21	–	0.95	0.99	0.61	–	–	–	–	–
